This is a sample that favours compounds with a hit; in the whole collection about 1.4% have one here.
CSN deneddyl inh = inhibitors of human CSN-mediated cullin deneddylation; inhibition, % at 12.5 µM; Q92905; hit rate 0.38% among 360,000; Purified CSN, SCF-Nedd8-OG deneddylation, fluorescence polarization; AID 651999;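 active = pattern-corrected inhibition above about 35%, with an unprinted fluorescence ratio check between 0.5 and 1.5, limit read from the data, passing the limit was not always enough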
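Assay system: purified human Csn5 enzyme expressed in HEK293T cells; measure: % inhibition; also added: SCFSkp2-Nedd8OG substrate at 10 nM final; technique: fluorescence polarization; times: reaction 90 min, room temperature; medium: Tris buffer pH 7.5, NaCl, DTT, Tween-20, trehalose, ovalbumin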
IDE act = activators of human insulin-degrading enzyme in cells; HEK cells, FAbeta-B cleavage, fluorescence polarization; 0% vehicle, 100% cell-free pure enzyme wells; activation, % at 5.96 µM; hit rate 0.073% among 340,000; AID 493087;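 active = activation above the mean of all tested compounds plus 3 SD, set per screening campaign, cut at about 17% in these data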
TPT1 inhibitor = C. albicans TPT1 enzyme inhibition. recombinant caTPT1, FP RNA substrate dephosphorylation. inhibition, % at 5 µM. hit rate 0.81% among 300,000. AID 1962;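 active = inhibition above the mean of all tested compounds plus 3 SD, set per screening campaign, cut at about 24% in these data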
HNF4A DNA FP = change in binding of human HNF4 alpha to DNA | P41235 | HNF4a-FITC DNA binding, fluorescence polarization, 1 h | activity change, % at 10 µM | hit rate 0.3% among 360,000 | AID 1224865; in the data active = activity change above about 30%, passing the limit was not always enough
Target sequence (P41235 whole entry, looked up): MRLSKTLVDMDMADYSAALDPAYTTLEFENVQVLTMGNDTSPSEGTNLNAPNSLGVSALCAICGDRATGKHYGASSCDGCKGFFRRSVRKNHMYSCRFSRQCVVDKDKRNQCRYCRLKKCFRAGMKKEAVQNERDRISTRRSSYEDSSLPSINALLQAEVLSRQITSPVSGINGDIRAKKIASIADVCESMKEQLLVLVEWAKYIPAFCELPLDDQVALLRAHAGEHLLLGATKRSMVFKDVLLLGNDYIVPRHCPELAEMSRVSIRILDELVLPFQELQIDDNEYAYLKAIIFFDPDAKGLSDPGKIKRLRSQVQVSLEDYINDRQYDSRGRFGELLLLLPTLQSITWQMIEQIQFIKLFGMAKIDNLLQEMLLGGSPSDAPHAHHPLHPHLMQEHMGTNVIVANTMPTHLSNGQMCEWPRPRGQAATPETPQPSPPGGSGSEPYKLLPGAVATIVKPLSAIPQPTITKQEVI
IDE cell inh = cellular human IDE inhibition. HEK cells, FAbetaB cleavage, fluorescence polarization. P14735. hit rate 0.41% among 320,000. inhibition, % at 5.59 µM. AID 434962;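 active = percent inhibition above the average of all tested compounds plus 3 SD, set per screening campaign, cut at about 16% in these data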;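 also: IDE supplied by intact live HEK cells; FP after avidin binding of uncleaved biotin substrate so inhibition keeps polarization high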
Numbers stand for hits; – = inactive; · = not tested or not shown.

SMILES	CSN deneddyl inh	IDE act	TPT1 inhibitor	HNF4A DNA FP	IDE cell inh
COc1cc(/C=C2\SC(=S)N(NC(=O)c3ccccc3OC)C2=O)ccc1O	–	–	·	48	·
CCN1CCN(c2cc(C)c3cc(NC(=S)N4CCN(c5ccccc5)CC4)ccc3n2)CC1	–	20	–	–	–
CC(C)(C)OC(=O)NCc1ccc(NC(=O)c2nc[nH]c2C(=O)NCCCCCCNC(=O)c2[nH]cnc2C(=O)Nc2ccc(CNC(=O)OC(C)(C)C)cc2)cc1	–	–	·	46	–
Cc1ccc2[nH]c(=O)c3cc(C(=O)NCCC(C)C)sc3c2c1	–	–	·	–	·
CCOC(=O)N1CCN(C(=O)COc2cc(=O)n(CC)c3ccccc23)CC1	–	–	–	–	–
Cn1ncc2cc3c(Nc4ccc(Cl)cc4)cccc3nc21	–	·	·	–	·
CC(=O)c1sc2nsc(SCCN3CCCCC3)c2c1N	–	·	–	–	–
CC(C)(O)C#Cc1ccc(N2C(c3ccsc3)=Cc3ccc(F)cc3C2c2c[nH]c3ccccc23)cc1 (stereo not drawn)	–	·	·	–	·
CCS(=O)(=O)N1Cc2ccccc2CC1C(=O)N(C)Cc1ccc(OC)c(F)c1 (stereo not drawn)	–	–	–	–	–
CC(C)n1[nH]c2ccccc2c1=O	–	·	·	–	·
O=C(/C=C/c1ccc(Br)cc1)NC(=S)Nc1ccc(S(=O)(=O)Nc2nccs2)cc1	75	–	–	–	–
CCOc1ccc(OCc2ccc(C(=O)N3CCCCC3)o2)cc1	–	–	–	36	–
CN(C)c1ccc(N/C=C/C(=O)c2ccccc2)cc1	–	–	–	38	–
CCOC(=O)Cn1nc(-c2ccc(Cl)cc2)cc1N	49	–	–	–	–
Cc1nc(CS(=O)c2ccc(Cl)cc2)cc(NCc2ccc(Cl)cc2Cl)n1 (stereo not drawn)	52	–	–	–	–
COc1ccc(N=C2NC(=O)S/C2=C\c2ccc(N(C)C)cc2)cc1	–	–	–	–	30
CCc1nc2ccc(C(=O)Nc3cc(-c4ccccc4)ccc3OC)cn2c1N(CCN(C)C)CC1CC1	–	·	·	–	·
CCN1CCN(CCNC(=O)c2ccc(/C=C3/Sc4ccccc4N(Cc4cccc(Cl)c4)C3=O)cc2)CC1	–	38	–	–	–
CC(C)C[C@@H](CN1CCC[C@H]1CN1C(=O)C(=O)NC[C@@H]1Cc1ccccc1)N1C[C@H](Cc2ccccc2)N(CC2CCCCC2)C(=O)C1=O	–	·	·	–	·
Cc1ccc(OCc2nc3ccccc3n2C(C(=O)NC(C)(C)C)c2ccncc2)cc1 (stereo not drawn)	–	·	·	–	·
COc1ccc(CNC(=O)C[C@@H]2C=C[C@@H](NS(=O)(=O)c3cccc(OC)c3)[C@@H](CO)O2)cc1	–	·	·	–	·
Cc1ccc(S(=O)(=O)NCCC(=O)Oc2ccc3ccc(=O)oc3c2)cc1	41	–	–	–	–
CN(C)c1ccc(C=C2SC(=S)NC2=O)cc1	105	–	·	–	·
CCOC(=O)Nc1cccc2c1-c1ccc([N+](=O)[O-])cc1C2=O	–	–	·	–	·
O=C(NC1CCCC1)C1C(c2ccc(C(F)(F)F)cc2)=Nc2ccccc2N1C(=O)c1cc2ccccc2[nH]1 (stereo not drawn)	–	·	·	–	·
SMILES	CSN deneddyl inh	IDE act	TPT1 inhibitor	HNF4A DNA FP	IDE cell inh
COc1ccc(NC(=O)C2CCN(S(=O)(=O)c3ccc4c(c3)CC(C)N4C(C)=O)CC2)cc1OC (stereo not drawn)	–	77	–	–	–
O=C(Nc1ccccc1N1CCCC1)c1ccccc1F	–	–	–	38	–
Cc1ccccc1Cn1cccc1/C=C1/C(=N)N2C=CSC2=NC1=O	41	–	–	–	–
CC(C)(C)Cc1c(-c2ccc(C#N)cc2)nc2c(Cl)cc(C(F)(F)F)cn12	–	·	·	–	·
CCCCNC(=O)c1nc(C2CCN(S(=O)(=O)c3ccc(C(F)(F)F)cc3)CC2)oc1-c1ccccc1	–	·	·	–	·
Cc1cc(NCCCOC(C)C)n2c(nc3ccccc32)c1C#N	52	–	–	–	–
O=C(O)C(=O)/C(=C\c1ccsc1)c1ccc2ccccc2n1	–	–	–	–	–
COc1ccc(NC(=O)C(=O)NCC2CCCN2S(=O)(=O)c2cc(C)ccc2C)cc1 (stereo not drawn)	–	–	–	–	–
CC1(C(=O)Nc2ccc(Cl)c(Cl)c2)CCN1C(=O)Cc1ccc(-c2ccccc2)cc1 (stereo not drawn)	–	·	·	–	·
CC(C)=CCN1CCN(Cc2coc3ccc(C)cc3c2=O)CC1CCO (stereo not drawn)	–	–	–	51	–
CCOC(=O)COc1cc(=O)n(CC)c2ccccc12	108	–	–	–	–
Cc1ccc(C(=O)NCCN2CCC(n3c(=O)[nH]c4ccccc43)CC2)cc1C	–	·	·	–	·
O=C(CSc1ncnc2sc3c(c12)CCCCC3)NCc1ccco1	–	–	–	–	–
COc1ccc(/C=C2\SC(=S)N(CCC(=O)N3CCCCC3)C2=O)cc1	–	–	–	–	–
COc1cc(-c2cc(-c3ccc(F)cc3)nc(N)c2C#N)ccc1O	–	–	–	83	–
O=c1c2c(-c3ccco3)csc2nc(SCc2cn3cccnc3n2)n1-c1ccccc1	46	–	–	–	–
CCOc1ccc(C(=O)Nc2ccc(N3CCN(C(=O)c4ccco4)CC3)cc2)cc1Br	44	–	·	–	·
O=C(COC(=O)CCNS(=O)(=O)c1ccc(Cl)cc1)Nc1ccccc1OC(F)F	–	–	·	40	·
COc1cc(/C=C2\SC(=S)N(N3CCOCC3)C2=O)cc(OC)c1OC	–	–	–	–	–
CCN1C(=O)C2(SC(NC(C)=O)=NN2C(C)=O)c2cc(C)ccc21 (stereo not drawn)	–	–	–	–	–
CCC(=O)Nc1nc(C)c(Oc2ccccc2)c(=O)[nH]1	105	–	–	–	–
C=CCn1c(O)c(C2=c3ccccc3=NC2=O)sc1=Nc1ccc(O)cc1	–	19	–	–	–
COCCCNC(=O)C[C@@H]1C[C@@]2(C(=O)OC)CCCCC=C2N(Cc2ccco2)C1=O	–	·	·	–	·
O=C1/C(=C/c2cccc(O)c2)SC(=S)N1CC1CCCO1 (stereo not drawn)	–	–	–	–	–
COc1ccccc1-c1cn(CC[C@H]2CC[C@@H](NS(=O)(=O)c3ccccc3C)[C@@H](CO)O2)nn1	–	·	·	–	·
SMILES	CSN deneddyl inh	IDE act	TPT1 inhibitor	HNF4A DNA FP	IDE cell inh
Cc1n[nH]c(=S)n1/N=C/c1ccccc1OCc1ccc(Cl)cc1	–	–	–	51	–
N[C@@H](C(=O)N[C@@H]1C(=O)N2C(C(=O)O)=C(Cl)CS[C@H]12)c1ccccc1	–	–	–	–	–
O=[N+]([O-])c1ccc(CN2CC(N3CCN(CC4CC4)CC3)CS2(=O)=O)cc1 (stereo not drawn)	–	·	·	–	·
CCC(C)OC(=O)C1=C(C)NC2=C(C(=O)C(C(=O)OC)C(C)C2)C1c1ccc(N(C)C)cc1 (stereo not drawn)	–	17	–	–	–
Cn1c(CNC(=O)CNC(=O)Cc2ccccc2)cc(=O)n(C)c1=O	–	–	–	–	–
CC(=O)Nc1ccc(C(=O)CN2CCN(c3ccccc3)CC2)cc1	100	–	–	–	–
COc1ccccc1/C=C/C1NC(=O)NC(C)=C1C(=O)OC(C)C (stereo not drawn)	–	–	–	–	–
CC1Oc2cc3oc4c(O)c(O)ccc4c(=O)c3c(O)c2C1(C)C (stereo not drawn)	–	–	–	–	–
